OX1R antag-1 = OX1R (human) antagonism; O43613; OX1R-expressing cells, FRET antagonist read-out; inhibition, % at 6.6 µM; 330,000 compounds, 1.8% hits; AID 485270; in the data active means inhibition mostly above about 38%, no sharp cut-off; inactive means mostly below about 40%
Target sequence (O43613 whole entry, looked up): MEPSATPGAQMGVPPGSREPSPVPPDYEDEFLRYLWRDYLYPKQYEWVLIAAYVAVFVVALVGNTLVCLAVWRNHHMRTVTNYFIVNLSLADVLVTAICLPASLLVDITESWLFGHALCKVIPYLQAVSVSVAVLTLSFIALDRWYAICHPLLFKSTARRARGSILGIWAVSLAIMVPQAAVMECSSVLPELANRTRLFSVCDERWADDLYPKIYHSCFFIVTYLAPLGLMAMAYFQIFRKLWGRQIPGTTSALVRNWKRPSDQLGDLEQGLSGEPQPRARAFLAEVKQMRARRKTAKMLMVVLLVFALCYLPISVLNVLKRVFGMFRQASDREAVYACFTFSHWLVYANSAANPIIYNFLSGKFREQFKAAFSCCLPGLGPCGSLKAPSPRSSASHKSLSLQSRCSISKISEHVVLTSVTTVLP
OX1R antag-2 = human HCRTR1 antagonism | O43613 | CHO/OX1R cells, Fluo-8 calcium fluorescence, orexin A | inhibition, % at 5 µM | 330,000 compounds, 0.43% hits;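 active means inhibition above its plate's threshold, mean inhibition of all tested compounds on the plate plus 3 SD, cut at about 37% in these data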
GPR7 antagonist = blocks human GPR7 receptor signaling | inhibition, % at 4.4 µM | P48145 | 290,000 compounds, 1.1% hits | GPR7-expressing cells, fluorescence antagonist assay; in the data active means inhibition above about 16%, passing the limit was not always enough;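 further: cells stimulated with the agonist NPW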
CHO parental Ca = signal in parental CHO cells, OX1R antagonist counter-screen | parental CHO-K1, ATP-induced calcium, Fluo-8 fluorescence | inhibition, % at 5.6 µM | 330,000 compounds, 0.63% hits | AID 463079;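 active means inhibition above that plate's mean sample inhibition plus 3 SD, cut at about 26% in these data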
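test system = CHO parental line | reagent = ATP stimulus | measured by = intracellular calcium via Fluo-8 no-wash fluorescent dye | control set = ATP and no-ATP DMSO wells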
TAAR1 antag = antagonists of human TAAR1. Q96RJ0. inhibition, % at 3 µM. AID 624466. CHO RD-HGA16 TAAR1, Fluo-8 calcium fluorescence, antagonist. 360,000 compounds, 1.5% hits;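 active means inhibition above a per-plate cutoff, the mean inhibition of test compounds on that plate plus 3 SD, cut at about 49% in these data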
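Test system: CHO RD-HGA16 cells bearing hTAAR1 | Reagent: β-PEA, EC80 | Compound dosing: 3 µM, single point | Schedule: Dye loading 75 min at 37 °C, then 30 min room temperature | Signal: Calcium fluorescence with Fluo-8 | Evaluation: Percent inhibition of PEA-evoked calcium signal, max/basal emission ratio | Control set: DMSO-only wells and EC80 β-PEA-stimulated wells | Repeats: Singlicate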
TAAR1 agonist = agonists of human TAAR1; 360,000 compounds, 0.99% hits; CHO RD-HGA16 TAAR1, Fluo-8 calcium fluorescence; vehicle wells 0%, saturating PEA agonist 100%; activation, % at 3 µM;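 active means activation above the mean activation of all test compounds in the run plus 3 SD, cut at about 38% in these data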
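Benchmarks: low control DMSO, high control PEA (EC100); System: CHO RD-HGA16 cells carrying human TAAR1 plus Gα16; Detection: Fluo-8 fluorescence, 5 s baseline then 140 s kinetic read; Schedule: 17-24 h plating, Fluo-8 75 min 37 °C, 30 min RT; Read-out basis: % activation from peak over basal fluorescence ratio, DMSO-to-PEA scaled.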
A number is an active result; - = inactive; . = no result given. An excerpt weighted towards active compounds, which were near 4.6% of everything screened.

SMILES	OX1R antag-1	OX1R antag-2	GPR7 antagonist	CHO parental Ca	TAAR1 antag	TAAR1 agonist
Cc1nc(Nc2ccc(C(=O)O)cc2)nc(Nc2ccc(C(=O)O)cc2)c1[N+](=O)[O-]	42	-	-	-	-	-
CC(=O)Nc1ccc(NC(=O)C(C)OC(=O)CCCOc2ccc(Cl)cc2C)cc1 (stereo unspecified)	53.0	-	.	-	-	-
CCc1ccc(NC(=O)C2CCN(S(=O)(=O)c3ccc4c(c3)CC(C)N4C(C)=O)CC2)cc1 (stereo unspecified)	-	-	21	36	50	-
CC(=O)c1cn(CCOc2ccccc2C)c2ccccc12	-	-	-	41	-	-
O=C1/C(=C/c2cccs2)CCC/C1=C\c1cccs1	-	-	-	-	-	-
c1ccc2c(c1)ncn2CCCCOc1ccc2c(c1)CCC2	-	-	-	37	-	-
Cc1ccc(/C=C/c2nnc(-c3cccs3)o2)cc1	41.9	-	-	-	-	-
COc1ccc(OC)c(NC(=O)COC(=O)c2c3c(nc4ccccc24)CCCC3)c1	56.6	-	-	-	-	-
O=C(N/N=C/c1cccc(Oc2ccccc2)c1)c1ccc(O)cc1O	.	.	-	.	-	-
Brc1ccc(CN2CCN(c3ncc(Cc4ccccc4)cn3)CC2)cc1	.	.	.	.	-	-
COc1cccc(C(=O)NCc2ccc3c(c2)OCO3)c1OC	.	.	-	.	-	-
CCc1nc(SCC(=O)N2CCCc3ccccc32)c2oc3ccccc3c2n1	48.4	-	-	-	-	-
CC(C)Cn1c(N)c(C(=O)COC(=O)c2c(F)cccc2F)c(=O)n(C)c1=O	-	-	-	-	-	39
COc1ccc(CCNC(=O)c2ccccc2NC(=O)CN2CCN(c3ccccc3O)CC2)cc1	.	.	.	.	64	-
O=Cc1c(Cl)nc2ccccn12	-	-	-	-	-	-
c1cncc(CSc2nnc3ccc(-c4ccncc4)nn23)c1	39	-	-	-	-	-
COc1ccc(C)cc1NC(=O)c1nn(-c2ccccc2)cc1OC	48.0	-	-	-	-	-
O=C(Nc1cccnc1)c1cc2c(s1)-c1ccccc1OC2	-	-	-	-	-	-
O=C(Nc1ccc(Cc2ccncc2)cc1)c1cccc([N+](=O)[O-])c1	-	-	-	-	-	-
NC(=O)c1ccc2c(c1)S(=O)(=O)c1ccccc1C2=O	65	-	-	-	-	-
COc1ccc(S(=O)(=O)N2CCOCC2)cc1NC(=O)c1ccc(SC)cc1OC	.	.	.	.	-	-
CCOC(=O)N1CCC(=NNC(N)=O)C1	.	.	.	.	-	-
Cc1ccccc1C(=O)N1CCN(c2ccc(NC(=O)CSc3ccc(Cl)cc3)cc2)CC1	-	-	-	31	53	-
CNc1nc(SCC(=O)Nc2ccc(Cl)c(Cl)c2)nc(N2CCOCC2)n1	-	-	-	-	-	-
COC(=O)[C@]12C[C@H](CC(=O)NCCCCc3ccccc3)C(=O)N(Cc3ccc4c(c3)OCO4)C1=C[C@H](COCc1ccccc1)O[C@@H]2C	.	.	.	.	-	-
SMILES	OX1R antag-1	OX1R antag-2	GPR7 antagonist	CHO parental Ca	TAAR1 antag	TAAR1 agonist
COc1cc2[nH]c(C)c(-c3ccccc3)c(=O)c2cc1Cl	.	.	.	.	-	-
Cc1nnc(SCCC(=O)Nc2ccc(F)cc2)s1	-	-	-	-	-	-
CCOc1ncccc1C(=O)Nc1ccc(C)c(S(=O)(=O)N2CCCCCC2)c1	-	55	.	34	-	-
O=C(CCCO)NNc1c2ccccc2nc2ccccc12	-	-	-	-	-	-
CCN1C(=O)[C@H]2[C@@H](c3ccc(C(F)(F)F)cc3)N[C@]3(CCCN(Cc4ccccc4)C3=O)[C@H]2C1=O	.	.	.	.	-	-
O=C(COC(=O)c1ccc(O)cc1)c1ccc(S(=O)(=O)N2CCCCC2)cc1	-	-	.	-	-	-
Cc1ccc(-c2noc(CN(C(=O)c3ccc4c(c3)OCO4)C(C)C)n2)cc1	-	-	-	-	-	-
CNc1cccc(-c2cccc(C(=O)N3CCOCC3)c2)n1	.	.	.	.	-	-
COc1ccc2[nH]c(=O)c(CN(CC3CCCO3)S(=O)(=O)c3ccccc3)cc2c1 (stereo unspecified)	-	-	-	-	-	-
Cc1nc2cc(-c3ccccc3)nn2c(C)c1CCC(=O)NC(C)c1ccc2c(c1)OCCO2 (stereo unspecified)	52	-	-	-	-	-
CCCCCCCCN1C(=O)[C@@H](CC(=O)NCC23CC4CC(CC(C4)C2)C3)C[C@@]2(C(=O)OC)C1=C[C@H](C1CCCC1)O[C@@H]2C	.	.	.	.	-	-
CCCc1nnc2n1N=C(c1ccc([N+](=O)[O-])cc1)CS2	45	-	-	-	-	-
COC(=O)[C@]12C[C@H](CC(=O)N3CCN(C(=O)C4CC4)CC3)C(=O)N(Cc3ccccc3)C1=C[C@H](C(C)(C)C)O[C@@H]2C	.	.	.	.	-	-
CCOc1cc(/C=N/NC(=O)c2cccc([N+](=O)[O-])c2)ccc1OS(=O)(=O)c1ccccc1	-	-	-	-	52	-
O=C(Nc1cccc(Cl)c1)C1C2CCC3C(CCC21)C3(Cl)Cl (stereo unspecified)	-	-	42	-	-	-
O=C(/C=C/c1c(Cl)cccc1Cl)NCCc1ccccc1	-	-	-	-	-	37.6
CN(CC(=O)N1CCCCC1)S(=O)(=O)c1cccc2nsnc12	55	-	-	-	-	-
Clc1ccc(-c2noc(CN3CCCC3)n2)cc1	-	-	-	-	-	-
Cc1ccc(Sc2ccc([N+](=O)[O-])cc2[N+](=O)[O-])nc1	-	-	-	-	-	-
C[C@H]1COC(=O)[C@H](Cc2ccc(F)cc2)C/C=C\C[C@H](CC(=O)N(CCO)Cc2ccccc2)C(=O)N1	-	-	.	-	-	-
COc1ccc([N+](=O)[O-])c(S(=O)(=O)c2ccc(Cl)cc2)n1	-	-	-	46	-	-
O=C(O)c1ccc(Nc2ccc3nonc3c2[N+](=O)[O-])cc1	57	-	-	-	-	-
CCC(=O)c1ccc(OCC(=O)Nc2nc(C)cs2)cc1	-	-	.	-	-	-
CC(=O)Nc1cccc(NC(=O)c2oc3ccccc3c2C)c1	62	-	-	-	-	-
CCC(=O)Nc1ccc(NC(=O)c2oc3ccccc3c2C)cc1	47	-	-	-	-	-
COc1ccc(C(C(=O)NCc2ccccc2)N(Cc2cccnc2)C(=O)c2snc(C(N)=O)c2N)cc1OC (stereo unspecified)	-	-	-	-	-	-
C=CCn1c(C)cc(C(=O)CSc2nc3ccccc3c(=O)[nH]2)c1C	61	55	-	55	67	-
COc1ccc(OC)c(C(c2nnnn2C2CCCC2)N2CCc3ccccc3C2)c1 (stereo unspecified)	-	-	-	-	-	-
